Assay outcomes as filed in PubChem BioAssay.
Sampled rows, rich in hits. Any-hit rate of the full collection: about 2.3%.
STEP block: blocks human striatal-enriched tyrosine phosphatase; P54829; inhibition, % at 20 µM; AID 588621; 0.25% of 360,000 active; recombinant STEP, OMFP fluorogenic substrate, fluorescence;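 active = inhibition at 20 µM, scaled per plate between control wells, above about 37%, limit read from the data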
Target sequence (P54829 whole entry, looked up): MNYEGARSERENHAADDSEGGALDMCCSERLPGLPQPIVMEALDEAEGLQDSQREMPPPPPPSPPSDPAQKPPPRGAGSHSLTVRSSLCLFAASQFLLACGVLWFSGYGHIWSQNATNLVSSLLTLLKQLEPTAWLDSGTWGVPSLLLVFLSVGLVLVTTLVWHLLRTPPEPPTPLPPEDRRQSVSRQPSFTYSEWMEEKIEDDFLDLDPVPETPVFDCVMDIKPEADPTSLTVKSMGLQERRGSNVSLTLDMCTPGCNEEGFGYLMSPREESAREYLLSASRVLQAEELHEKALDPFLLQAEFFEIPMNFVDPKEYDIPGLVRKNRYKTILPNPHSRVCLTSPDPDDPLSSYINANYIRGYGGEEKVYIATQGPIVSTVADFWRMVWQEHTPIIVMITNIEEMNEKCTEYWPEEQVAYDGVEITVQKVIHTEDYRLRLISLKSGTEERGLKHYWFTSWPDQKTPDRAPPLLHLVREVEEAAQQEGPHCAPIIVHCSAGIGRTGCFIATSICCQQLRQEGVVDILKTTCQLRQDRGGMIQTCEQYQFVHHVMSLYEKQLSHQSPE
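Measure: Control-normalized % inhibition with plate pattern correction | Test system: STEP phosphatase, cell-free reaction | Medium: pH 6.0 Bis-Tris with DTT and Tween 20 | Technique: Fluorescence, 480/540 nm | Times: Reaction 20 min, ambient temperature | Doses: Single compound dose of 20 µM, 1% DMSO final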
LMPTP inh: blocks human LMPTP phosphatase | recombinant LMPTP-A, OMFP fluorogenic substrate, fluorescence intensity | inhibition, % at 20 µM | 0.22% of 360,000 active;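 active = compounds that cut the enzyme signal by at least half of the control window in the single-dose screen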
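Test system: LMPTP-A phosphatase enzyme. Amount: LMPTP-A at 0.625 nM final in the reaction. Reagent: OMFP substrate, 400 µM final. Times: 50 min at room temperature. Signal: endpoint fluorescence intensity from OMFP dephosphorylation. Read-out basis: % inhibition. Benchmarks: no-enzyme and uninhibited controls.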
DNMT1 block: DNMT1 (human) enzyme inhibition | DNMT1 molecular beacon, Hinp1I cleavage, fluorescence | inhibition (reported as % activation of signal), % at 10 µM | 0.83% of 360,000 active | AID 588458; in the data active = inhibition above about 50%
SUMO1-SIM PPI: modulators of human SUMO1-mediated protein-protein interactions | 0.33% of 360,000 active | SUMO1 binding to a labelled peptide, TR-FRET, 1 h | AID 602429 | P63165 | inhibition, % at 20 µM; in the data active = inhibition above about 37%
NadD inh: inhibitors of Staphylococcus aureus NadD | purified NadD enzyme, colorimetric absorbance read-out | inhibition, % at 20 µM | 0.78% of 360,000 active; in the data active = inhibition above about 26%
Scp1 inh: Scp-1 (human) phosphatase inhibition; Q9GZU7; Recombinant Scp1, phosphopeptide, malachite green phosphate absorbance; inhibition, % at 20 µM; 0.88% of 340,000 active;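 active = inhibition above about 50% at 20 µM, limit read from the data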
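Test system – truncated SCP-1 phosphatase (76-261aa) · Reagent – Phosphorylated 17-residue peptide substrate · Incubation – 45 min room-temperature reaction, 5 min colour, 30 min stabiliser · Detection – colorimetric phosphate reagent with accelerator and stabiliser, absorbance at 630 nm · Measure – % inhibition at 20 µM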
NadD inh conf: confirmation of Staphylococcus aureus NadD inhibitors; inhibition, % at 20 µM; 13% of 2,000 active; shares compounds with NadD inh; purified S. aureus NadD, colorimetric enzyme assay; AID 624309; in the data active = inhibition mostly above about 42%, no sharp cut-off; inactive = mostly below about 42%
A number is an active result; 0 = inactive; - = no result shown.

SMILES	STEP block	LMPTP inh	DNMT1 block	SUMO1-SIM PPI	NadD inh	Scp1 inh	NadD inh conf
CCn1nnnc1NCc1cccn1C	0	0	0	0	35	0	0
O=C(c1ccoc1)N1CCN(c2cc(-c3cccc(F)c3)nc3cc(-c4cccc(Cl)c4)nn23)CC1	0	0	0	0	45	-	0
Cc1nnc(NC(=O)c2sc3nc(-c4cccs4)cc(C(F)(F)F)c3c2N)s1	0	0	0	0	30	0	0
CCOc1ccc(CCN2C(=S)N([C@@H](CC(C)C)CN3CCCC3CN3C(=S)NC[C@@H]3Cc3ccc(O)cc3)C[C@@H]2Cc2ccc(O)cc2)cc1 (some centres not stated)	0	0	0	0	37	0	0
CC(=O)OCC1=C(C(=O)O)N2C(=O)C(NC(=O)c3ccc(F)cc3)C2SC1 (configuration not stated)	0	0	0	0	0	0	-
O=C1NC[C@H](Cc2ccc(O)cc2)N(C[C@@H]2CCCN2C[C@H](Cc2ccccc2)N2C[C@H](Cc3ccc(O)cc3)N(CC3CCCCC3)C(=O)C2=O)C1=O	-	0	-	0	41	-	0
COc1ncc(-c2ccc(N3C(c4ccsc4)=Cc4ccc(F)cc4C3CC(=O)c3ccco3)cc2)cn1 (configuration not stated)	-	0	-	0	35	-	0
CCOC(=O)C1=C(CSc2nc(-c3ccccc3)ccc2C#N)OC(N)=C(C#N)C1c1cccnc1 (configuration not stated)	0	0	0	0	40	0	0
Cc1cc(C(=O)N2CCN(c3ccc([N+](=O)[O-])cc3)CC2)n[nH]1	0	0	0	0	0	0	-
CSc1ccc(C(c2c(C(=O)O)[nH]c3ccccc23)c2c(C(=O)O)[nH]c3ccccc23)cc1	0	0	0	0	37	0	48
Cc1cc(-c2csc(NC(=O)c3ccc(C#N)cc3)n2)c(C)n1Cc1ccccc1	0	0	0	0	34	0	0
COc1ccc(Cn2c(SCc3ccccc3C)nc3cc(OC)c(OC)cc3c2=N)cc1	0	0	0	0	30	-	0
Cc1ccc(S(=O)(=O)N2CCCCC2C(=O)Nc2ccc(N(C)C)cc2)cc1 (configuration not stated)	0	0	0	0	0	0	-
CC(C)C(NC(=O)OCc1ccccc1)C(=O)NC(Cc1c[nH]c2ccccc12)C(=O)O (configuration not stated)	0	0	0	0	0	-	-
Cc1ccc(-c2nnc(Oc3ccc(NC(=O)c4ccccc4)cc3)c3ccccc23)cc1	0	0	0	0	30	0	0
Cc1ccc(C(C)(C)C)cc1S(=O)(=O)N1CCC(C(=O)N2CCN(c3ccc(O)cc3)CC2)CC1	0	0	0	0	67	0	0
O=C(CC1c2ccccc2C=C(c2ccsc2)N1c1ccc(-c2cccnc2)cc1)C1CC1 (configuration not stated)	-	0	-	0	33	-	0
Cc1cc(C(=O)O)cc(S(=O)(=O)Nc2c(C)nn(C)c2C)c1C	0	0	0	0	0	0	-
O=C(N/N=C/c1coc2ccccc2c1=O)c1cn(-c2ccccc2)nc1-c1ccccc1	0	0	0	0	36	0	0
CC(C)(C)c1ccc(C(=O)N/C(=C\c2cccc([N+](=O)[O-])c2)C(=O)Nc2cccc(C(=O)O)c2)cc1	0	0	0	0	31	0	0
Cc1ccc(NCc2ccccc2OCc2ccccc2F)cc1	0	0	0	0	0	0	-
CN(C)/C=C1\C(=O)Nc2ccccc21	0	0	0	0	0	0	-
N#Cc1sc2nc(-c3cccs3)cc(-c3ccc(Cl)cc3)c2c1N	0	0	0	0	0	0	-
CCOc1ccc(CCN2C(=S)N([C@@H](Cc3ccc(O)cc3)CN3CCC[C@@H]3CN3C(=S)NC[C@@H]3Cc3ccccc3)C[C@@H]2Cc2ccc(O)cc2)cc1	0	0	0	0	45	-	0
Cc1nn(C)c2nc(-c3cccs3)cc(C(F)(F)F)c12	0	0	0	0	0	0	-
SMILES	STEP block	LMPTP inh	DNMT1 block	SUMO1-SIM PPI	NadD inh	Scp1 inh	NadD inh conf
O=C(O)CCC(=O)N1N=C(c2c(-c3ccccc3)c3cc(Cl)ccc3[nH]c2=O)CC1c1ccco1 (configuration not stated)	0	0	0	0	0	0	-
N#Cc1c(OCC(=O)c2ccccc2)nc2c(c1-c1ccco1)CCc1ccccc1-2	0	0	0	0	32	0	0
O=[N+]([O-])c1cccc(-c2cc(-c3cc(Br)ccc3O)[nH]n2)c1	0	0	0	0	38	0	0
CCN(C[C@H]1N[C@@](CC)(C(=O)OC)[C@H]2C(=O)N(C)C(=O)[C@@H]12)S(=O)(=O)c1ccc(OC(F)(F)F)cc1	0	0	0	0	0	0	-
COc1cc(/C=C/c2ccc3c(Br)cc(Br)c(O)c3n2)ccc1O	0	0	0	0	61	0	0
O=C1NC[C@H](Cc2ccc(O)cc2)N(C[C@@H]2CCCN2C[C@H](Cc2ccc(O)cc2)N2C[C@H](Cc3ccccc3)N(CC3CCCCC3)C(=O)C2=O)C1=O	-	0	-	0	33	-	0
S=c1[nH]nc(-c2cc(-c3ccsc3)n[nH]2)n1-c1cccc2ccccc12	0	0	0	0	32	0	0
C#CCOCCOCCOCCNc1nc(N2CCN(C(=O)CCCCCCCCCCNC(=O)[C@@H](CCSC)n3cc(CCO)nn3)CC2)nc(N2CCN(C(=O)CCCCCCCCCCNC(=O)[C@H](CCC(=O)O)n3cc(CCCCCN)nn3)CC2)n1	0	0	0	0	41	0	48
O=C(CCC(=O)Nc1ccccc1Cl)NNC(=O)Nc1cccc([N+](=O)[O-])c1	0	0	0	0	0	0	-
Cn1c(CNC(=O)c2ccc(Cl)c(Cl)c2)nnc1SCC(=O)Nc1sc2c(c1C#N)CCCC2	0	0	0	0	45	0	0
Cc1ccc(S(=O)(=O)N2CCCN(C(=O)c3cc4ccccc4[nH]3)CC2)cc1	0	0	0	0	0	0	-
COc1ccc(C(CC(=O)NCC(OC)OC)NS(=O)(=O)c2ccc(Cl)cc2)cc1 (configuration not stated)	0	0	0	0	0	0	-
Cc1ccc2nc(N3C(=O)C(O)=C(C(=O)c4ccco4)C3c3ccc(C)o3)sc2c1 (configuration not stated)	0	0	0	0	26	0	0
O=C1c2ccccc2CN1CCSC(=S)N1CCOCC1	0	0	0	0	0	0	-
C#CCOCCOCCOCCNc1nc(N2CCN(C(=O)CCCCCCCCCCNC(=O)[C@@H](CCC(=O)O)n3cc(CCCCCN)nn3)CC2)nc(N2CCN(C(=O)CCCCCCCCCCNC(=O)[C@H](CO)n3cc(CCCSC)nn3)CC2)n1	0	0	0	0	48	0	0
Cc1ccc2nc(-c3ccccc3)c(-c3ccccc3)nc2c1	0	0	0	0	0	0	-
CN1CCN(C2CN(CCc3ccccc3)S(=O)(=O)C2)CC1 (configuration not stated)	0	0	0	0	0	-	-
